Results published in ChEMBL document CHEMBL2034912, “Synthesis of 4-methylcoumarin derivatives containing 4,5-dihydropyrazole moiety to scavenge radicals and to protect DNA” (Eur J Med Chem, 2012).
Activity calls are given as the source filed them.

Legend:
Type in all cases: functional
[1] = Antioxidant activity against AAPH-induced DNA oxidation assessed as decrease in thiobarbituric acid reactive substances at 80 to 200 uM measured every 120 mins by spectrophotometry
Outline: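 DNA (final 2.0 mg/mL) and AAPH (final 4.0 mM) in phosphate buffer with 10.0 mM EDTA; test compounds added in DMSO across various concentrations; 2.0 mL aliquots incubated at 37 °C. Three tubes withdrawn every 120 min, cooled, treated with TBA and 3.0% trichloroacetic acid, then boiled 15 min; TBARS absorbance read. Inhibition period (t_inh) fitted linearly against concentration.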

[2] = Antioxidant activity assessed as ABTS radical scavenging activity at 40 uM
Outline: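 ABTS (4.0 mM) oxidized with 1.41 mM K₂S₂O₈ for 16 h to form the radical cation, then diluted with ethanol to absorbance about 0.70. Compound added at 0.04 mM, and absorbance decay at 734 nm followed over time. Number of radicals trapped (n) is the depleted ABTS radical concentration divided by antioxidant concentration.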

[3] = system: Radical scavenging activity; test: Antioxidant activity assessed as DPPH radical scavenging activity at 40 uM
Outline: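 DPPH dissolved in ethanol to absorbance about 1.00 at 517 nm (ε […] M⁻¹ cm⁻¹). Compound added as an ethanol solution at a single final concentration, and the decay of DPPH absorbance recorded.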

Measured: Activity

CC(=O)N1N=C(c2c(O)ccc3c(C)cc(=O)oc23)CC1c1cccc([N+](=O)[O-])c1 (centres undefined)
active: all assays above

CC(=O)N1N=C(c2c(O)ccc3c(C)cc(=O)oc23)CC1c1ccc(O)c(O)c1 (centres undefined)
active: all assays above

CC(=O)N1N=C(c2c(O)ccc3c(C)cc(=O)oc23)CC1c1ccccc1O (centres undefined)
active: all assays above

Cc1cc(=O)oc2c(C3=NNC(c4cccc([N+](=O)[O-])c4)C3)c(O)ccc12 (centres undefined)
active: all assays above

O=c1ccc2cc3ccoc3c(O)c2o1
active: all assays above

COc1cc(C2CC(c3c(O)ccc4c(C)cc(=O)oc34)=NN2)ccc1O (centres undefined)
active: all assays above

CC(=O)N1N=C(c2c(O)ccc3c(C)cc(=O)oc23)CC1c1ccc(O)cc1O (centres undefined)
active: all assays above

COc1cc(C2CC(c3c(O)ccc4c(C)cc(=O)oc34)=NN2C(C)=O)ccc1O (centres undefined)
active: all assays above
